According to ChEMBL document CHEMBL4428054, “Synthesis of Fluorescent Binaphthyl Amines That Bind c-MYC G-Quadruplex DNA and Repress c-MYC Expression” (J Med Chem, 2016):

Legend:
Type in all cases: nucleic-acid assay
Quadruplex DNA [1] = test: Stabilization of 5'-FAM and 3'-TAMRA-labeled c-KIT1 G-quadruplex (unknown origin) assessed as change in melting temperature at 1 uM by FRET assay; conditions: unidentified
Procedure, shortened: (§1)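 FRET melting of dual-labelled (5′-FAM/3′-TAMRA) promoter quadruplexes or duplex in 60 mM potassium cacodylate buffer, pH 7.4. ΔTm is taken against ligand-free Tm. The ligand was tested across a concentration series. Maximum measurable Tm is 93 °C.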

Quadruplex DNA [2] = test: Stabilization of 5'-FAM and 3'-TAMRA-labeled c-KIT2 G-quadruplex (unknown origin) assessed as change in melting temperature at 1 uM by FRET assay; conditions: unidentified; procedure, shortened: as §1
Quadruplex DNA [3] = test: Stabilization of 5'-FAM and 3'-TAMRA-labeled c-MYC G-quadruplex (unknown origin) assessed as change in melting temperature at 1 uM by FRET assay; conditions: unidentified; procedure, shortened: as §1
dsDNA = test: Stabilization of 5'-FAM and 3'-TAMRA-labeled dsDNA (unknown origin) assessed as change in melting temperature at 1 uM by FRET assay; procedure, shortened: as §1
Quadruplex DNA [4] = test: Stabilization of 5'-FAM and 3'-TAMRA-labeled k-RAS G-quadruplex (unknown origin) assessed as change in melting temperature at 1 uM by FRET assay; conditions: unidentified; procedure, shortened: as §1

- ΔTm (Quadruplex DNA [1]): 2.5 °C
- ΔTm (Quadruplex DNA [2]): 2.8 °C
- ΔTm (Quadruplex DNA [3]): 4.5 °C
- ΔTm (dsDNA): 0.5 °C
- ΔTm (Quadruplex DNA [4]): 3.8 °C
Structure (SMILES): O=C(O)c1ccc(Nc2ccc(-c3ccc(Nc4ccc(C(=O)O)cc4)c4ccccc34)c3ccccc23)cc1
